Experimental data taken from ChEMBL document CHEMBL3877310, “Rickettsia prowazekii methionine aminopeptidase as a promising target for the development of antibacterial agents” (Bioorg Med Chem, 2017).
Active and inactive are the calls of the source. The calls are words filed in the database; no cut-off is given here.

Legend:
Endothelial cell [1] = test: Antibacterial activity against Rickettsia prowazekii str. Breinl infected in CD rat primary pulmonary vascular endothelial cells assessed as protection against bacterial infection by measuring restoration of host cell viability at 0.3 to 300 uM measured 72 hrs post infection by WST1 assay; assay type: functional, cell-based
Rattus norvegicus [2] = organism: Rattus norvegicus; test: Cytotoxicity against CD rat primary pulmonary vascular endothelial cells assessed as reduction in cell viability at 0.3 to 300 uM measured after 72 hrs by WST1 assay; assay type: toxicity, cell-based
In short: (§1)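 Uninfected primary CD-rat pulmonary ECs (passage <15, DMEM high glucose/10% FBS/4 mM L-glutamine, 37 °C, 5% CO2) exposed to compounds over graded ranges with 0.3% DMSO as solvent. Viability read as WST-1 metabolism.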

[3] = target: Methionine aminopeptidase 1 (Homo sapiens, UniProt P53582); test: (§2) Inhibition of recombinant full length human His-tagged methionine aminopeptidase 1 expressed in Escherichia coli BL21(DE3) using methionylprolyl-p-nitroanilide as substrate preincubated for 20 mins followed by substrate addition measured for 20 mins in presence of CoCl2 by proline aminopeptidase coupled enzyme assay
[4] = target: Methionine aminopeptidase 2 (Homo sapiens, UniProt P50579); test: as §2, with “N-terminal GST/His6-tagged” for “His-tagged”, “2” for “1”, “baculovirus infected sf9 cells” for “Escherichia coli BL21(DE3)”, “MnCl2” for “CoCl2”
Methionine aminopeptidase 2, sequence (P50579 whole entry): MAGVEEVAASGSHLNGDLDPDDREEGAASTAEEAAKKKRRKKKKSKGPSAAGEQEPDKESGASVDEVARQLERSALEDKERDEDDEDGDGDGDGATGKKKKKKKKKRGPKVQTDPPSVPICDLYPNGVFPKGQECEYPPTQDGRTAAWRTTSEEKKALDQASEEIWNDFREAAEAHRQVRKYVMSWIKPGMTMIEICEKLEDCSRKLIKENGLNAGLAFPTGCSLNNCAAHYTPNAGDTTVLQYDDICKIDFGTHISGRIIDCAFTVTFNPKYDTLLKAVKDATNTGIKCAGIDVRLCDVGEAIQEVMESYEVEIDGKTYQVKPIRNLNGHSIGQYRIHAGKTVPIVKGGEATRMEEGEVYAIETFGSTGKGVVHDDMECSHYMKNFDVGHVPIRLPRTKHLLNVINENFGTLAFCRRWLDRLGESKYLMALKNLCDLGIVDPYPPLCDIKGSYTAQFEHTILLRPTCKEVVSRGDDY

Endothelial cell [5] = test: Antibacterial activity against Rickettsia prowazekii str. Breinl infected in CD rat primary pulmonary vascular endothelial cells assessed as protection against bacterial infection by measuring restoration of host cell viability at 0.03 to 30 uM measured 72 hrs post infection by WST1 assay; assay type: functional, cell-based
Rattus norvegicus [6] = organism: Rattus norvegicus; test: Cytotoxicity against CD rat primary pulmonary vascular endothelial cells assessed as reduction in cell viability at 0.03 to 30 uM measured after 72 hrs by WST1 assay; assay type: toxicity, cell-based; in short: as §1
Rattus norvegicus [7] = organism: Rattus norvegicus; test: Cytotoxicity against CD rat primary pulmonary vascular endothelial cells assessed as reduction in cell viability at 0.003 to 3 uM measured after 72 hrs by WST1 assay; assay type: toxicity, cell-based; in short: as §1
Rattus norvegicus [8] = organism: Rattus norvegicus; test: Cytotoxicity against CD rat primary pulmonary vascular endothelial cells assessed as reduction in cell viability at 0.02 to 20 uM measured after 72 hrs by WST1 assay; assay type: toxicity, cell-based; in short: as §1
Rattus norvegicus [9] = organism: Rattus norvegicus; test: Cytotoxicity against CD rat primary pulmonary vascular endothelial cells assessed as effect on appearance of cell monolayers at 300 uM measured after 72 hrs by Hoechst 33258/phalloidin staining based fluorescence microscopic analysis; assay type: toxicity
Endothelial cell [10] = test: Antibacterial activity against Rickettsia prowazekii str. Breinl infected in CD rat primary pulmonary vascular endothelial cells assessed as bacterial shape change at 300 uM measured 72 hrs post infection by Hoechst 33258/phalloidin staining based fluorescence microscopic analysis; assay type: functional
[11] = (§3) Antibacterial activity against Rickettsia prowazekii str. Breinl infected with 50:1 multiplicity of infection in CD rat primary pulmonary vascular endothelial cells assessed as restoration of host cell viability by measuring fold reduction in viability at 0.3 to 300 uM measured 72 hrs post infection by WST1 assay relative to control; assay type: functional
Endothelial cell [12] = test: Antibacterial activity against Rickettsia prowazekii str. Breinl infected in CD rat primary pulmonary vascular endothelial cells assessed as protection against bacterial infection by measuring restoration of host cell viability at 0.003 to 3 uM measured 72 hrs post infection by WST1 assay; assay type: functional, cell-based
[13] = as §3, with “0.003” for “0.3”, “3” for “300”; assay type: functional
Rattus norvegicus [14] = organism: Rattus norvegicus; test: Cytotoxicity against CD rat primary pulmonary vascular endothelial cells assessed as reduction in cell viability at 0.0075 to 7.5 uM measured after 72 hrs by WST1 assay; assay type: toxicity, cell-based; in short: as §1
Endothelial cell [15] = test: Antibacterial activity against Rickettsia prowazekii str. Breinl infected in CD rat primary pulmonary vascular endothelial cells assessed as bacterial shape change at 25 ug/ml measured 72 hrs post infection by Hoechst 33258/phalloidin staining based fluorescence microscopic analysis; assay type: functional

Nc1n[nH]c(SCc2ccccc2Cl)n1
Activity (Endothelial cell [1]): Active
Activity (Rattus norvegicus [2]): Non-Toxic

Oc1cccc2cccnc12 [OXYQUINOLINE]
IC50 [3]: 12.9 µM
IC50 [4]: 1.27 µM
Activity (Endothelial cell [5]): Active
Activity (Rattus norvegicus [6]): Non-Toxic

Cc1ccc2cccc(O)c2n1 [8-HYDROXY QUINALDINE]
IC50 [3]: > 15 µM
Activity (Rattus norvegicus [7]): Non-Toxic

Nc1nnc(SCc2ccc(F)cc2)[nH]1
Activity (Endothelial cell [1]): Active
Activity (Rattus norvegicus [2]): Non-Toxic

Oc1c(CN2CCOCC2)cc(Cl)c2cccnc12
Activity (Rattus norvegicus [8]): Non-Toxic

CC(C)c1ccc(CSc2nnc(N)[nH]2)cc1
Activity (Rattus norvegicus [6]): Non-Toxic

Nc1nnc(SCc2ccc(Cl)cc2)[nH]1
Activity (Endothelial cell [1]): Active
Activity (Rattus norvegicus [2]): Non-Toxic
Activity (Rattus norvegicus [9]): Non-Toxic
Activity (Endothelial cell [10]): Active
fold change (FC) [11]: 1.2

Nc1n[nH]c(SCc2ccccc2)n1
Activity (Endothelial cell [1]): Active
Activity (Rattus norvegicus [2]): Non-Toxic

O=[N+]([O-])c1cc(CN2CCOCC2)c(O)c2ncccc12
Activity (Endothelial cell [12]): Active
fold change (FC) [13]: 1.2
Activity (Rattus norvegicus [7]): Non-Toxic

O=C(O)c1ccc(-c2ccccc2Cl)o1
Activity (Rattus norvegicus [2]): Non-Toxic

Nc1nnc(SCc2ccc(Cl)cc2Cl)[nH]1
Activity (Rattus norvegicus [6]): Non-Toxic

O=[N+]([O-])c1cc(CN2CCCCC2)c(O)c2ncccc12
Activity (Rattus norvegicus [14]): Non-Toxic

O=[N+]([O-])c1ccc(O)c2ncccc12 [NITROXOLINE]
Activity (Rattus norvegicus [7]): Non-Toxic

CC(C)(C)c1ccc(CSc2nnc(N)[nH]2)cc1
IC50 [4]: > 15 µM
Activity (Rattus norvegicus [6]): Non-Toxic

O=C(O)c1ccc(-c2cc(Cl)ccc2Cl)o1
Activity (Rattus norvegicus [2]): Non-Toxic

C[C@H]1c2cccc(O)c2C(=O)C2=C(O)[C@]3(O)C(=O)C(C(N)=O)=C(O)[C@@H](N(C)C)[C@@H]3[C@@H](O)[C@@H]21
Activity (Endothelial cell [15]): Active

Cc1ccc(CSc2nnc(N)[nH]2)cc1
Activity (Endothelial cell [1]): Active
Activity (Rattus norvegicus [2]): Non-Toxic

Oc1ccc(Cl)c2cccnc12 [CLOXYQUIN]
Activity (Endothelial cell [5]): Active
Activity (Rattus norvegicus [6]): Non-Toxic
